# Many of the other results were omitted from the sample, so hits are more common in it than they were.
# Biofilm kill mix – mixture kills Candida albicans biofilm cells; C. albicans biofilm persisters + clotrimazole, fluorescence viability; primary screen in compound mixtures of four per well; inhibition, % at 7.6 µM; actives 0.02% (n = 120,000);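 active = inhibition above 30.3% in the primary screen of four-compound pools, then above 30% when the compound was retested; inconclusive = passed the primary limit but could not be retested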;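 note: compounds exposed to preformed 24 h biofilms for 48 h; 0% = untreated biofilm control and 100% = clotrimazole plus chlorhexidine kill blank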
#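 Incubation: 24 h biofilm formation, then 48 h compound exposure, 37 °C | Material: C. albicans biofilms | Buffer or medium: RPMI/MOPS medium, pH 7.0 | Measured by: 2-h Alamar Blue fluorescence, 535/590 nm excitation/emission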
# ROMK mod – human ROMK K+ channel modulation, primary screen | P48048 | Tet-inducible ROMK, thallium flux fluorescence; actives lie on both sides | B-score at 10 µM | actives 2% (n = 130,000) | AID 1918;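 active = signal ratio slope over the read window, or its plate-corrected B-score, at least 3 SD from the plate mean, either direction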;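 note: B-score of the F/F0 ratio slope over 7 to 12 s after thallium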
# Target sequence (P48048 whole entry, looked up): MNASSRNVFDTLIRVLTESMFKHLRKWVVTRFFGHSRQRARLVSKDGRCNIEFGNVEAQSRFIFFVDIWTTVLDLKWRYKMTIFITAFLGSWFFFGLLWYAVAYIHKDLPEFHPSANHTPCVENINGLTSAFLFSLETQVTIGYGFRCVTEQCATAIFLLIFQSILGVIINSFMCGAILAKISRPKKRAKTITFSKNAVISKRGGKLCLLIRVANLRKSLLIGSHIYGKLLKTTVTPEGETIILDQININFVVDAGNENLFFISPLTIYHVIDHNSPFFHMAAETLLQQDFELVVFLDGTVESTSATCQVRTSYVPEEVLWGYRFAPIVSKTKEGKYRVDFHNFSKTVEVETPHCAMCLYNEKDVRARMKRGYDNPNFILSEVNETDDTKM
# Pf gametocyte – P. falciparum stage V gametocyte viability inhibition; P. falciparum stage V gametocytes, ATP luminescence, 24 h; inhibition, % at 10.9 µM; actives 0.065% (n = 150,000); AID 743093;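 active = inhibition above the mean plus 3 SD of compounds within the control limits, set per campaign, cut at about 38% in these data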;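 note: 0% = DMSO wells and 100% = medium only without gametocytes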
# ROMK retest – retested hit modulating human ROMK potassium channel. shares compounds with ROMK mod. ROMK thallium flux, fluorescence ratio; active compounds read low. normalized thallium flux (F/F0 slope) at 10 µM. actives 54% (n = 3,000). AID 1917;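 active = Flux at 10 µM at least 3 SD below or above vehicle control mean in one or both replicates; inconclusive = no clear call, values can overlap the other calls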
# Active calls of the source: *; ? = inconclusive; . = no result given.
SMILES,Biofilm kill mix,ROMK mod,Pf gametocyte,ROMK retest
NC(=O)c1ccsc1NC(=O)Cc1ccc([N+](=O)[O-])cc1,1,-1.8,8,.
COc1ccc(N2CCN(Cc3nc4ccsc4c(=O)[nH]3)CC2)cc1,.,0.43,.,.
Cn1c(=O)[nH]c(=O)c2c1nc(SCCCO)n2CCCc1ccccc1,.,.,3,.
NC(=O)C1CC(=O)N(c2ccc(OCc3ccccc3Cl)cc2)C1 (stereo not drawn),4,0.53,.,.
COc1ccc(C2c3ccc(O)cc3Oc3ncn4nc(-c5ccncc5)nc4c32)cc1OC (stereo not drawn),12,.,0,.
CCOc1ccc(NC(=S)N(CC)Cc2ccccc2)cc1,7,1.1,.,.
CCOC(=O)N1CC=C2C(C#N)=C(N)C(C#N)(C#N)[C@H](c3cccs3)C2C1 (stereo partly drawn),-1,-0.63,.,.
Cc1cc(NC(=O)COC(=O)c2ccco2)no1,17,-0.052,-6,.
OCCC1CN(Cc2cccc3nccnc23)CCN1Cc1ccc(F)cc1 (stereo not drawn),15,.,1,.
COc1cccc(C(=O)C2CCCN(Cc3cccn3-c3cccnc3)C2)c1 (stereo not drawn),12,-2.9*,11,0.072
CCOC(=O)C(Cc1c[nH]c2ccccc12)NC(=O)c1ccccc1Br (stereo not drawn),.,.,15,.
O=C(NCCN1CCOCC1)c1cc(Sc2ccccc2Cl)nc2ccccc12,6,-1.1,-2,.
CCOc1ccc(S(=O)(=O)N(C)CCO)cc1-c1nc2c(C(C)(C)C)nn(C)c2c(=O)[nH]1,.,-4.3*,.,0.048*
CCOc1ccc(NC2OCC(O)C(O)C2O)c([N+](=O)[O-])c1 (stereo not drawn),2,-8.9*,-7,0.074
FC(F)(F)c1ccc(Nc2nnnc3ccccc23)cc1,17,0.38,14,.
N#Cc1cc2cc3ccccc3nc2n2c(=O)c3ccccc3nc12,5,.,2,0.056*
CCN(CC)S(=O)(=O)c1ccc(OC)c(NC(=S)Nc2cc(C)ccc2C)c1,13,-0.2,.,.
CCOC(=O)CC(N)c1cccc([N+](=O)[O-])c1 (stereo not drawn),7,-0.43,1,.
Cc1cc(C)cc(NS(=O)(=O)c2ccc(NC(=O)C3CCCCC3C(=O)O)cc2)c1 (stereo not drawn),15,0.28,-11,.
Nc1nc(-c2ccc(Cl)cc2)nn1C(=O)c1ccco1,27,-0.55,-5,.
O=C1N=C(N2CCOCC2)S/C1=C/c1cccs1,.,.,22,.
O=C1Nc2ccccc2/C1=C/c1cnc(-c2ccccc2)[nH]1,16,.,2,0.048*
Clc1ccc(CN2CCC(c3nc4ccc(Cl)cc4[nH]3)CC2)cc1,.,.,.,0.063*
COc1ccc(CCNC(=O)CN2CCC(C(N)=O)CC2)cc1,.,.,-15,0.087
C/C(Cl)=C\Cn1c(N2CCCC2)nc2c1c(=O)[nH]c(=O)n2C,.,.,.,0.076
SMILES,Biofilm kill mix,ROMK mod,Pf gametocyte,ROMK retest
CN(C)C(=O)c1ccc(-c2nnc(OCc3nc4ccccc4n3C)c3ccccc23)cc1,.,.,-3,.
COc1ccc(Br)cc1C1SCCN1S(C)(=O)=O (stereo not drawn),.,0.72,-12,.
CCOC(=O)CNC(=S)SC,7,.,-14,.
O=C(Nc1ccc2snnc2c1)N1CCCCC1,26,0.32,-5,.
O=C(CN(C1CCCCC1)S(=O)(=O)c1ccc(F)cc1)Nc1ccc2c(c1)OCO2,14,-3.3*,5,0.064*
CSc1ccc(/C=C(\C#N)C(=O)NC2CCCCC2C)cc1 (stereo not drawn),14,-3.1*,-1,0.046*
COC(=O)c1cccc(NC(=O)CCNC(=O)c2ccc([N+](=O)[O-])cc2)c1,6,-0.043,4,.
O=C(N=Nc1c(O)[nH]c2ccccc12)c1ccco1,4,0.43,18,.
CCOC(=O)C1CCN(c2ncnc3c2nnn3Cc2ccccc2Cl)CC1,-5,-0.69,-13,.
COc1cc(OC)cc(C(=O)NCC(=O)OCC(=O)N2CC(C)CC(C)C2)c1 (stereo not drawn),14,0.95,11,.
O=C1CSC(c2ccccn2)N1c1ccc(F)cc1F (stereo not drawn),7,.,14,.
Cc1cc[n+](-c2[nH]c(=O)sc2/C=N/N=C(\[O-])c2ccccc2)cc1C,13,-6.6*,3,0.047*
O=C(CNC(=O)C1COc2ccccc2O1)N/N=C\c1ccc(Cl)cc1 (stereo not drawn),13,-2.1,13,.
CN1CCN(c2ccc(-c3ccnn3C(=O)Nc3cccc(C(F)(F)F)c3)cc2)CC1,12,0.45,.,.
CNNC(=S)Nc1cccc(SC)c1,20,.,5,.
COc1ccc(CCNC(=O)COC(=O)c2ccc(N3CCCC3=O)cc2)cc1,6,1.4*,15,0.071
O=c1c2cc(Cl)ccc2nc(-c2ccc(Cl)c(Cl)c2)n1O,21,.,0,0.18*
CCNC(=O)/C(C#N)=C/c1c(N2CCN(Cc3ccc4c(c3)OCO4)CC2)nc2c(C)cccn2c1=O,-2,.,13,.
CC(C)NC(=S)N/N=C/c1ccc(C(C)(C)C)cc1,15,-0.012,-11,.
COc1ccc(NS(=O)(=O)c2cc(NC(=O)c3cc(F)c(F)c(F)c3F)ccc2N2CCCC2)cc1,9,.,-1,0.084
CCOC(=O)C(C)(C)Oc1cccc2c1S(=O)(=O)c1ccccc1-2,.,.,-6,.
COc1ccc(C2OC(=O)CC2C(=O)NCc2ccc(C)cc2)cc1OC (stereo not drawn),7,.,-6,.
CCOc1ccccc1NC(=O)C(NCC1(N2CCCCC2)CCCCC1)c1ccccc1 (stereo not drawn),13,-3.4*,-3,0.064*
CCOc1cc(CNCCc2ccc(S(N)(=O)=O)cc2)ccc1OCc1ccc(Cl)cc1,.,-1.1,4,.
O=C(NC1=NCCS1)C1CC(=O)N(c2ccccc2)C1 (stereo not drawn),.,-0.0094,.,.
SMILES,Biofilm kill mix,ROMK mod,Pf gametocyte,ROMK retest
COc1ccc(NC(=O)CN2CCC(C(N)=O)CC2)cc1,.,0.36,-22,.
COc1ccc(C2CC(=O)Oc3c(C(CCN4CCCC(C)C4)c4ccc(N(C)C)cc4)c(OC)cc(OC)c32)cc1 (stereo not drawn),7,.,.,0.059*
O=C(Cn1nc(Cl)nc1Cl)c1cc2ccccc2oc1=O,.,-6.5*,-48,0.049*
CCN(CC)CCNC(=O)c1[nH]c2ccc(OCc3ccccc3)cc2c1C,2,-5*,.,0.063*
COc1ccc2[nH]c(=O)c(CN(C(=O)NC3CCCCC3)C3CCCC3)cc2c1,.,-2.8*,-3,0.072
C=CCc1ccccc1OCC(O)CN1CCN(C(=O)OCC)CC1 (stereo not drawn),.,.,-47,.
OCCNc1ncnc2c1ncn2Cc1ccccc1,.,.,2,.
COC(=O)c1ccc(C(=O)OC)c(NC(=S)N2CCOCC2)c1,14,-0.29,7,.
CC(=C\c1ccccc1)/C=C1/SC(=S)N(CCC(=O)Nc2ccccn2)C1=O,-1,-0.73,.,.
CCc1ccc(NC(=O)c2ccc3c(=O)n4c(nc3c2)CCCCC4)cc1,17,.,-22,.
CCO[C@H]1OC(C(N)=O)=C[C@@H](C(C)(C)C)[C@@H]1CCCO,.,.,-2,.
CCCCOC(=O)c1cc(-c2ccc(/C=N/n3cnnc3)o2)ccc1Cl,.,.,-1,.
COc1cccc(C(=O)C2CCCN(Cc3cccc(-n4cccn4)c3)C2)c1 (stereo not drawn),25,.,10,.
